Results published in ChEMBL document CHEMBL1139917, “Synthesis of isoquinuclidine analogs of chloroquine: antimalarial and antileishmanial activity” (Bioorg Med Chem, 2007).
In brackets after ≈: the same amount, converted by molar mass.

Assays:
[1] = test system: Plasmodium falciparum; assay: Antimalarial activity against chloroquine-sensitive Plasmodium falciparum D6; type: functional, organism-based
Method in brief: (§1)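 P. falciparum D6 (Sierra Leone, chloroquine-sensitive) and W2 (Indochina, chloroquine-resistant) clones were kept in type A human RBCs and subcultured daily. The assay used infected-cell suspensions at 2% parasitemia and 2% hematocrit in 96-well microplates, run in duplicate across several concentrations. IC50 was taken from dose curves. Artemisinin and chloroquine served as drug controls, with DMSO as vehicle control.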

[2] = test system: Plasmodium falciparum; assay: Antimalarial activity against chloroquine-resistant Plasmodium falciparum W2; type: functional, organism-based; method in brief: as §1
[3] = test system: Vero; assay: Cytotoxicity against Vero cells by neutral red assay; type: cell-based; settings: chlorocebus sabaeus
Method in brief: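 VERO (monkey kidney fibroblast) cells tested in parallel with the antiparasitic assays. Viability read by Neutral Red assay. IC50 computed from growth inhibition curve.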

[4] = Selectivity index, ratio of IC50 for Vero cells to IC50 for chloroquine-resistant Plasmodium falciparum W2; type: functional
Method in brief: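 Vero (monkey kidney fibroblast) cytotoxicity was run in parallel with the P. falciparum W2 assay using the Neutral Red assay, with IC50 taken from growth inhibition curves. The selectivity index is the Vero IC50 divided by the W2 IC50.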

[5] = Selectivity index, ratio of IC50 for Vero cells to IC50 for chloroquine-sensitive Plasmodium falciparum D6; type: functional
Method in brief: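 Ratio of Vero cell cytotoxicity (Neutral Red, run in parallel) to activity against P. falciparum D6 (Sierra Leone, chloroquine-sensitive). Parasite assay: D6 grown in type A human RBCs, subcultured daily; infected cells at 2% parasitemia, 2% hematocrit in 96-well plates; duplicate wells at several concentrations. IC50 from dose curves; DMSO vehicle control.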

[6] = test system: Leishmania donovani; assay: Antileishmanial activity against Leishmania donovani promastigotes after 72 hrs by Alamar blue assay; type: functional, organism-based
Method in brief: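 Leishmania donovani promastigote culture at 2 × 10⁶ cells/mL, 96-well format; compounds diluted in DMSO. Incubation 72 h at 26 °C. Growth read by Alamar blue adapted to fluorometric readout. Pentamidine and amphotericin B as standard agents. IC50 computed from growth inhibition curve.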

| Structure (SMILES) | IC50 [1] [µg/mL] | IC50 [2] [µg/mL] | Activity [3] | Ratio IC50 [4] | Ratio IC50 [5] | IC50 [6] [µg/mL] | IC90 [6] [µg/mL] |
| --- | --- | --- | --- | --- | --- | --- | --- |
| C[C@@H]1CC[C@H]2[C@@H](C)C(=O)O[C@@H]3O[C@@]4(C)CC[C@@H]1[C@]32OO4 [ARTEMISININ] | 0.0036 (≈ 0.0128 µM) | 0.0018 (≈ 0.00638 µM) |  |  |  |  |  |
| CN1CC2CCC1C(CNc1ccnc3cc(Cl)ccc13)C2 (stereo not drawn) | 0.0038 (≈ 0.012 µM) | 0.004 (≈ 0.0127 µM) | Non-toxic | >1190 | >1252.3 | 3 (≈ 9.5 µM) | 6.5 (≈ 20.6 µM) |
| CN(C)CC1CC2CCC1N(c1ccnc3cc(Cl)ccc13)C2 (stereo not drawn) | 0.012 (≈ 0.0364 µM) | 0.018 (≈ 0.0546 µM) | Non-toxic | >264.4 | >396.7 | 1.9 (≈ 5.76 µM) | 6 (≈ 18.2 µM) |
| CCN(CC)CC1CC2CCC1N(c1ccnc3cc(Cl)ccc13)C2 (stereo not drawn) | 0.31 (≈ 0.866 µM) | 0.2 (≈ 0.559 µM) | Non-toxic | >23.8 | >15.4 | 3.8 (≈ 10.6 µM) | 8 (≈ 22.4 µM) |
| NCC1CC2CCC1N(c1ccnc3cc(Cl)ccc13)C2 (stereo not drawn) | 0.13 (≈ 0.431 µM) | 0.18 (≈ 0.596 µM) | Non-toxic | >26.4 | >36.6 | 4.2 (≈ 13.9 µM) | 20 (≈ 66.3 µM) |
| N=C(N)c1ccc(OCCCCCOc2ccc(C(=N)N)cc2)cc1 [PENTAMIDINE] |  |  |  |  |  | 2.8 (≈ 8.22 µM) | 10 (≈ 29.4 µM) |
| N#CC1CC2CCC1N(c1ccnc3cc(Cl)ccc13)C2 (stereo not drawn) | 0.35 (≈ 1.18 µM) | 0.17 (≈ 0.571 µM) | Non-toxic | >28 | >13.6 | 16 (≈ 53.7 µM) | 33 (≈ 111 µM) |
| CCNCC1CC2CCC1N(c1ccnc3cc(Cl)ccc13)C2 (stereo not drawn) | 0.28 (≈ 0.849 µM) | 0.11 (≈ 0.333 µM) | Non-toxic | >43.2 | >17 | 7.2 (≈ 21.8 µM) | 29 (≈ 87.9 µM) |
| C[C@@H]1[C@H](O)[C@@H](C)/C=C/C=C/C=C/C=C/C=C/C=C/C=C/[C@H](O[C@@H]2O[C@H](C)[C@@H](O)[C@H](N)[C@@H]2O)C[C@@H]2O[C@](O)(C[C@@H](O)C[C@@H](O)[C@H](O)CC[C@@H](O)C[C@@H](O)CC(=O)O[C@H]1C)C[C@H](O)[C@H]2C(=O)O [AMPHOTERICIN B] |  |  |  |  |  | 0.18 (≈ 0.195 µM) | 1.8 (≈ 1.95 µM) |
